Compounds with a hit are over-represented: about 0.86% of the library has one in this group of screens.
miR122 inh = miR-122 inhibition in Huh7 cells; Huh7 miR-122 Renilla luciferase sensor, 48 h; neutral wells = 0, positive control = 100; activation (reporter increase), % at 12.5 µM; 340,000 compounds, 0.3% hits;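 active = mean replicate activation score at least 90 and every replicate individually at or above 90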;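 note: higher luciferase means less miR-122 activity so hits act as miR-122 inhibitors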
AF4-AF9 inh = inhibitors of human MLL-AF4/AF9 interaction; inhibition, % at 10 µM; 350,000 compounds, 0.47% hits; AlphaScreen, biotin-AF4 peptide binding to FLAG-AF9;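 active = every replicate reaching a set inhibition limit, whatever the replicate mean, cut at about 25% in these data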;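 note: 0% = plate neutral control median and 100% = total signal loss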
Rtt109 HAT inh = blocks Candida albicans Rtt109/Vps75 acetyltransferase activity. Q5AAJ8. purified Rtt109/Vps75, ThioGlo CoA-SH fluorescence, 4 h. inhibition, % at 34.9 µM. 330,000 compounds, 0.16% hits. AID 540336;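 active = inhibition of at least 50% in every replicate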
Target sequence (Q5AAJ8 whole entry, looked up): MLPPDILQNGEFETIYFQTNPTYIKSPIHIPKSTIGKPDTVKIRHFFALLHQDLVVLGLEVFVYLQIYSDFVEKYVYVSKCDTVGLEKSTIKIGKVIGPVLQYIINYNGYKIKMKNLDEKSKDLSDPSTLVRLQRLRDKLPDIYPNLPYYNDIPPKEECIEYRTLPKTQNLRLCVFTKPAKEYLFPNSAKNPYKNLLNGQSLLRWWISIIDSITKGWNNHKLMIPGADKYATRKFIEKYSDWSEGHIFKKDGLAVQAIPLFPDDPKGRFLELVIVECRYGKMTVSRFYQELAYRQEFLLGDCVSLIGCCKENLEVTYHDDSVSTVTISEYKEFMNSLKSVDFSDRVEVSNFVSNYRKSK
ERAP1 inh = blocks human ERAP1 aminopeptidase activity | inhibition, % at 10.7 µM | 340,000 compounds, 0.15% hits | Q9NZ08 | recombinant ERAP1, Leu-AMC fluorescence, 60 min;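 active = mean replicate inhibition of at least 30%, or all replicates individually reaching that 30% level; inactive = mean below 30% and not every replicate reaching it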;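 note: 0% = neutral control wells and 100% = L-leucinethiol positive control wells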
S100A4 MyoIIA = inhibitors of human S100A4 binding to myosin IIA peptide; P26447; S100A4/TAMRA-MyoIIA peptide fluorescence polarization; inhibition, % at 10.7 µM; 360,000 compounds, 0.14% hits; AID 652163;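 active = mean inhibition of at least 70% across replicates, with every replicate also reaching that level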
Target sequence (P26447 whole entry, looked up): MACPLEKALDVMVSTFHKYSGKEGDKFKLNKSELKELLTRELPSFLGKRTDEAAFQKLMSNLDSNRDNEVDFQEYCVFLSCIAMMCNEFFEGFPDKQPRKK
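Test system: S100A4 monomer protein; Medium: HEPES pH 7.2 with CaCl2, KCl, NaCl, DTT, Triton; Probe or stimulus: TAMRA-labelled myosin IIA heavy-chain peptide probe, 5 nM; Doses: one dose per compound; Times: polarization read 5 min after assay mix addition, stable 5–60 min; Benchmarks: neutral control DMSO, positive control TFP.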
Starred values were filed as active, the others as inactive; ? = inconclusive; · = not tested or not shown; [ ] = remark or other dose.

SMILES | miR122 inh | AF4-AF9 inh | Rtt109 HAT inh | ERAP1 inh | S100A4 MyoIIA
O=C(O/N=C1\CCS(=O)(=O)c2sccc21)c1ccc(F)cc1 | -3.4 | -0.8 | · | -3.9 | 2.9
CCOC(=O)C(C)N1C(=O)S/C(=C/c2ccc3c(c2)n(C)c(=O)n3C)C1=O (stereo unspecified) | 0.2 | 10.7 | 53.7* | 8.7 | -7.3
C(=C\c1nc(N2CCCC2)c2ccccc2n1)/c1ccccc1 | · | · | -1.6 | · | ·
CCN(CC)c1ccc(/C=N/N2CCN(Cc3ccccc3)CC2)cc1 | · | 36.7* | 2.9 | -0.9 | 1.2
CCOCc1c(C(=O)Nc2ccc(OC)nc2)oc2ccccc12 | -3.8 | -3.8 | -4.0 | 54.6* | -6.9
O=C(C[C@H]1CC[C@@H]2[C@H](COC[C@@H](O)CN2S(=O)(=O)c2ccc(Oc3ccccc3)cc2)O1)Nc1ccccc1 | 2.2[16.7 µM] | 5.7 | · | -0.2 | -9.1
CCNC(=O)C[C@@H]1CC[C@H](NC(=O)C2CCC2)[C@H](CO)O1 | · | -2.5 | · | 0.6 | 6.6
Cc1ccc(C=Nc2ccc(N(C)C)cc2)o1 | 0.6 | 58.5* | -24.0 | 0.5 | -6.4
O=C(CSc1nnc(-c2cc3ccccc3cc2O)n1Cc1ccco1)c1ccc(F)cc1 | 231.5* | · | 6.5 | · | ·
CCOc1ccccc1CNC(=O)CCc1cn(C)c2ccccc12 | 19.8 | -2.0 | -1.2 | 0.6 | -8.5
Cc1cc(CN2C(=O)c3ccccc3C2=O)on1 | -4.3 | · | -2.2 | · | ·
C[N+]1(CC2COC3(CCCCC3)O2)CCCCC1 (stereo unspecified) | -1.9 | -2.6 | -1.6 | 54.0* | -0.2
C[C@@H]1CCCCO[C@@H](CN(C)CC2CCCCC2)[C@@H](C)CN([C@H](C)CO)C(=O)c2cc(NS(=O)(=O)c3cn(C)cn3)ccc2O1 | 8.2[16.7 µM] | -7.3 | · | -5.8 | 132.6*
O=C(C[C@@H]1C[C@H]2c3cc(NC(=O)C4CCOCC4)ccc3O[C@H]2[C@H](CO)O1)NC1CCCCC1 | -1.0[16.7 µM] | -4.0 | · | 0.4 | 1.1
CCN1CCN(Cc2c(O)c(Cl)cc3c(C)cc(=O)oc23)CC1 | 7.7 | · | -351.7 | · | ·
CCOC(=O)c1c(-c2ccccc2)oc2ccc(OCC(O)CNCCN(C)C)cc12 (stereo unspecified) | 6.1 | 33.8* | ? | 6.6 | -8.6
COc1cccc(NC(=O)N2CC(=O)N3[C@H](CO)[C@H](c4ccc(C#CC5CCCC5)cc4)[C@@H]3C2)c1 | · | 1.2 | · | 1.2 | -0.1
C[C@H]1CN([C@@H](C)CO)C(=O)c2cc(NC(=O)CCN3CCOCC3)ccc2O[C@H]1CN(C)Cc1ccc(C(=O)Nc2ccccc2N)cc1 | -0.7[16.7 µM] | 1.9 | · | 1.1 | 0.4
CCN(C(=O)CN1C(=O)NC(c2ccccc2)(c2ccccc2)C1=O)c1ccccc1 | -5.9 | 38.1* | 0.9 | 0.3 | -10.5
C=CCn1cc(C(=O)NCCCOC)c(=O)c2cc(S(=O)(=O)N(CC)CC)ccc21 | · | · | 19.8 | · | ·
CO[C@H]1CN(C)C(=O)c2ccc(NS(=O)(=O)c3cn(C)cn3)cc2OC[C@@H](C)N(C)C[C@H]1C | -11.2[16.7 µM] | -1.4 | · | 0.8 | 4.0
CC(O)/C=C/c1cccc[n+]1C (stereo unspecified) | -1.8 | -6.0 | -1.3 | 107.5* | -1.0
O=C(CCN1CCCCC1)N[C@@H]1CC[C@@H](CCNS(=O)(=O)c2ccc(F)cc2)O[C@H]1CO | · | 1.8 | · | 1.4 | -1.3
CCCN1C[C@@H](C)[C@@H](OC)CN(C)C(=O)c2cc(NC(=O)C3CC3)ccc2OC[C@@H]1C | · | -1.6 | · | -0.2 | 4.6
CCN(CC)c1ccc(N=C2C=CC(=O)C=C2NC(C)=O)cc1 | -0.2 | -4.5 | · | 8.1 | 127.1*
CN(C)CC(=O)N1[C@@H]2c3ccc(-c4cccnc4)c(=O)n3C[C@H]1[C@H](CO)[C@H]2C(=O)NC1CCCC1 | · | -1.7 | · | -5.1 | 9.5
CCCN1[C@H](CO)[C@H](c2ccc(C3=CCCCC3)cc2)[C@@H]1CNS(C)(=O)=O | · | 3.9 | · | 0.6 | 80.3*

Screening results: PubChem BioAssay, Broad Institute
